Test results as given in ChEMBL document CHEMBL3259631, “Identification of the first potent, selective and bioavailable PPARα antagonist” (Bioorg Med Chem Lett, 2014).
≈ marks a conversion by molar mass, not a printed value. Calls of active or inactive are those of the source. The calls are words filed in the database; no cut-off is given here.

Experiments:
[1] = Cmax in CD-1 mouse at 30 mg/kg, ip after 1 hr; assay type: ADME, organism-based; design: dose 30 mg/kg, route intraperitoneal; conditions: in vivo
How it was run: (§1)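 Mouse pharmacokinetics in CD1 mice given a single intraperitoneal dose of 30 mpk, formulated in saline or in 98% saline/2% tween.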

[2] = AUC in CD-1 mouse at 30 mg/kg, ip; assay type: ADME, organism-based; design: dose 30 mg/kg, route intraperitoneal; conditions: plasma; how it was run: as §1
[3] = target: T1, Peroxisome proliferator-activated receptor gamma (Homo sapiens, UniProt P37231); experiment: Inhibition of human PPAR-gamma
T1 sequence (P37231 whole entry): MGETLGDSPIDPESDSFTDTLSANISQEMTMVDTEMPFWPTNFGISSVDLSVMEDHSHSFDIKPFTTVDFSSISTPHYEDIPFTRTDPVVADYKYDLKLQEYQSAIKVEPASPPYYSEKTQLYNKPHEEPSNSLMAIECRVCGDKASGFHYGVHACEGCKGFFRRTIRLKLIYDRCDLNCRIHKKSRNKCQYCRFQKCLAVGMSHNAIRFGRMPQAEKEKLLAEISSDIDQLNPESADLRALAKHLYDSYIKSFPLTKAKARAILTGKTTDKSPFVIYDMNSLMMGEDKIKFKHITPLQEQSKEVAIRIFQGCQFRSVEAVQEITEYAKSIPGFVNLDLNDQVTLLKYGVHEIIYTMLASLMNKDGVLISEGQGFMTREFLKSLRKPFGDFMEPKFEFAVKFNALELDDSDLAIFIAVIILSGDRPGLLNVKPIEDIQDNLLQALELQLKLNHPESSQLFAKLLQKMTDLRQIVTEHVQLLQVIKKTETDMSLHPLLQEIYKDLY

[4] = Solubility of the compound in aqueous buffer at pH 7.4 after 24 hrs by LC-MS/MS analysis; assay type: physicochemical
How it was run: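 Compound from a 10 mM DMSO stock was added to pH 7.4 buffer, vortexed 2 min, then shaken on an orbital shaker for 24 h at room temperature. Samples were then vacuum-filtered through a polycarbonate membrane before measurement.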

[5] = target: T2, Thyroid hormone receptor beta (Homo sapiens, UniProt P10828); experiment: Inhibition of human thyroid hormone receptor-beta
T2 sequence (P10828 whole entry): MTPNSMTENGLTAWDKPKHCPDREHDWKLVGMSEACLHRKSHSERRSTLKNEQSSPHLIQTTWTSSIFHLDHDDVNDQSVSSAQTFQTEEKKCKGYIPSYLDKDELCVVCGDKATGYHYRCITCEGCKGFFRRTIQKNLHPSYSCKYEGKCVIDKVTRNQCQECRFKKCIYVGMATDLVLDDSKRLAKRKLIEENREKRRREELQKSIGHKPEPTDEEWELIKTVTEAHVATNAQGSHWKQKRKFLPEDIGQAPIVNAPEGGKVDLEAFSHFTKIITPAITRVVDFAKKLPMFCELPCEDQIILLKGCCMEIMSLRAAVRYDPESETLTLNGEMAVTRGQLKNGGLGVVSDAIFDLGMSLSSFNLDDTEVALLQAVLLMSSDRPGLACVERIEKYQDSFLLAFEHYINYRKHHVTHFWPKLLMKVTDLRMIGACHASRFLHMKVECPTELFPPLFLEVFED

[6] = target: T3, Peroxisome proliferator-activated receptor alpha (Homo sapiens, UniProt Q07869); experiment: Agonist activity at human PPAR-alpha
T3 sequence (Q07869 whole entry): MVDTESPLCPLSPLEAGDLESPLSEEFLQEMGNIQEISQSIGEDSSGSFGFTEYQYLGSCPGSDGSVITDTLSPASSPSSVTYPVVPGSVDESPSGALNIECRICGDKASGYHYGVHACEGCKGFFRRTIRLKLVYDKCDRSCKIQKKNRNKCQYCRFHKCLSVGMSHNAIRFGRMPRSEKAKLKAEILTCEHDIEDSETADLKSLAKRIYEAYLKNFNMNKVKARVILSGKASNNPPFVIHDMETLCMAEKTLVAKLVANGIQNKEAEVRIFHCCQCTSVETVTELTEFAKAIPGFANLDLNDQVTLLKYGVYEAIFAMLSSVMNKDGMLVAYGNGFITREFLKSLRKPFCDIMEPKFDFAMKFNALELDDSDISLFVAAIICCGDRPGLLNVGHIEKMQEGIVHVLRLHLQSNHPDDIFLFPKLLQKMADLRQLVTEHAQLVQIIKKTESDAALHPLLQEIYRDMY

Glucocorticoid receptor = target: T4, Glucocorticoid receptor (Homo sapiens, UniProt P04150); experiment: Inhibition of human glucocorticoid receptor
T4 sequence (P04150 whole entry): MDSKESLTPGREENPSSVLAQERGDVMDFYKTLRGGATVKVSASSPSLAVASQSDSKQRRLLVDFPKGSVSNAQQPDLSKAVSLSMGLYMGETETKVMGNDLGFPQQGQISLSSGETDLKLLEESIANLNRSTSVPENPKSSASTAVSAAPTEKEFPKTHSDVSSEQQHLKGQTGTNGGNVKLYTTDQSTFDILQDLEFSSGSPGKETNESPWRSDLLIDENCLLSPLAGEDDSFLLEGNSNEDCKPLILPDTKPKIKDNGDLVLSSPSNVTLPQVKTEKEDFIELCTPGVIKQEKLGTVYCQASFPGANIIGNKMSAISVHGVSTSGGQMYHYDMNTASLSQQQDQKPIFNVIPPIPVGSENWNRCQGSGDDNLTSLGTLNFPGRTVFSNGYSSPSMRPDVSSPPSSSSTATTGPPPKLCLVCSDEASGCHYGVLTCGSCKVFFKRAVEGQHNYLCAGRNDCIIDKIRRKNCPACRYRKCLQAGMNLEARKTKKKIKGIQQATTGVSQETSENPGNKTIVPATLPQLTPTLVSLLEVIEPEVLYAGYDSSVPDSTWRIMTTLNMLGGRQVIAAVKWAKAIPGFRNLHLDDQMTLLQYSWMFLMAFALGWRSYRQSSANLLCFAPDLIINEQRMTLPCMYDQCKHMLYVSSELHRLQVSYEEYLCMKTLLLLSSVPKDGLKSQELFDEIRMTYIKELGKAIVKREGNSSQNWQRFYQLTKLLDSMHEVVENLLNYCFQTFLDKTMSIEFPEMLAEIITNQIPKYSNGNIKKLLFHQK

Estrogen receptor beta = Estrogen receptor beta (Homo sapiens, UniProt Q92731); experiment: Inhibition of human estrogen receptor beta
Estrogen receptor beta, sequence (Q92731 whole entry): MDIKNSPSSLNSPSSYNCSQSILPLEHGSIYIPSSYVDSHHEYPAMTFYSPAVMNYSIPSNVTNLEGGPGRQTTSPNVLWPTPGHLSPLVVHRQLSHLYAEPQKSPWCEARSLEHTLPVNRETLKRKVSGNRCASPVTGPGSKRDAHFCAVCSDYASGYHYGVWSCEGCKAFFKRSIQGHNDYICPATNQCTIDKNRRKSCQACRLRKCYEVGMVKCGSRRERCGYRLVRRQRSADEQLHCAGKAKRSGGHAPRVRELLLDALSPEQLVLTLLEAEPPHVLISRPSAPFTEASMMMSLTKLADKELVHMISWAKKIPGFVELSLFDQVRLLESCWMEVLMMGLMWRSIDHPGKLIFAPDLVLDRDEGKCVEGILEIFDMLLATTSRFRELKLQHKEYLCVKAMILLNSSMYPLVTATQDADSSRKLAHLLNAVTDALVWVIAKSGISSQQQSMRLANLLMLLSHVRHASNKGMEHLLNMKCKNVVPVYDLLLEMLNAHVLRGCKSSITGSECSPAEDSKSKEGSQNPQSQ

[7] = target: T5, Peroxisome proliferator-activated receptor delta (Homo sapiens, UniProt Q03181); experiment: Inhibition of human PPAR-delta
T5 sequence (Q03181 whole entry): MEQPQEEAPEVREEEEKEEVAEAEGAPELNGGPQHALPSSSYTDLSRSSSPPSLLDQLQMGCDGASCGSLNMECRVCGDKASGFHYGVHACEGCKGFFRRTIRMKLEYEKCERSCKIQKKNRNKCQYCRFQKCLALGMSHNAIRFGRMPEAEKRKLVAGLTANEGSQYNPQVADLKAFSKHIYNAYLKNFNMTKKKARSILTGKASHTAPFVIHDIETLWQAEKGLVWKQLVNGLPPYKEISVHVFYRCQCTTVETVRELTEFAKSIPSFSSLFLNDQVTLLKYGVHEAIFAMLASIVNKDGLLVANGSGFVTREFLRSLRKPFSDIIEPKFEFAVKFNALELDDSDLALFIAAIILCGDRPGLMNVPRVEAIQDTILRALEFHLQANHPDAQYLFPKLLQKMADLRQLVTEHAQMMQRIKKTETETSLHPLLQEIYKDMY

[8] = target: T3, Peroxisome proliferator-activated receptor alpha; experiment: Antagonist activity at human PPAR-alpha assessed as inhibition of GW7647-induced effect after overnight incubation by cell-based luciferase reporter gene assay
[9] = target: T3, Peroxisome proliferator-activated receptor alpha; experiment: Antagonist activity at GST-tagged PPAR-alpha (unknown origin) assessed as inhibition of GW7647-induced effect after 2 hrs by TR-FRET assay
Plasma = experiment: Metabolic stability in mouse plasma assessed as compound remaining at 1 uM after 24 hrs by LC-MS/MS analysis; assay type: ADME, cell-free; conditions: 24 h, 1 µM
How it was run: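 A 30 mM DMSO stock was diluted to 100 µM in acetonitrile, then spiked into thawed mouse plasma (1 µM final) and incubated at 37 °C. Aliquots were precipitated in acetonitrile containing buspirone, shaken 5 min and centrifuged at 4000g for 10 min. Supernatant was analysed by LC-MS/MS. Percent remaining = concentration at each time / t0 concentration × 100; mean of at least three experiments.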

Mus musculus = experiment: Reduction in plasma FGF21 level in C57Bl/6 mouse at 30 mg/kg, ip administered for 4 days followed by fasting for last 48 hrs measured 4 hrs post last dose by ELISA; assay type: functional, organism-based; design: dose 30 mg/kg
How it was run: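 C57Bl/6 mice received intraperitoneal drug or saline vehicle daily for four days, with 48 h fasting starting on day 2. Four hours after the final dose, blood was taken by terminal cardiac puncture into EDTA. Plasma FGF21 was measured by ELISA and compared against vehicle by t test.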

Cmax [1]: 1200 nM
AUC [2]: 3400 ng·h/mL
IC50 [3]: 15 µM
solubility at 24 h [4]: 1.5 µM (≈ 0.915 µg/mL)
IC50 [5]: > 100 µM
EC50 [6]: > 100 µM
IC50 (Glucocorticoid receptor): 32.5 µM
IC50 (Estrogen receptor beta): 15.2 µM
IC50 [7]: 6 µM
IC50 [8]: 0.077 µM
EC50 [9]: 1.4 µM
Stability (Plasma): 140.6%
Structure (SMILES): CCn1c(CCCc2ccc(-c3ccc(NS(=O)(=O)c4ccccc4)cn3)cc2)nn(Cc2ccc(C(C)(C)C)cc2)c1=O
Activity (Mus musculus): Active
